Laboratory results as given in ChEMBL document CHEMBL3351274, “Sensitization of tumor necrosis factor-related apoptosis-inducing ligand (TRAIL)-resistant primary prostate cancer cells by isoegomaketone from Perilla frutescens” (J Nat Prod, 2014).
Activity calls are given as the source filed them. The calls are words filed in the database; no cut-off is given here.

How the values were obtained:
[1] = Induction of apoptosis in human RC-58T/h/SA#4 cells assessed as procaspase-9 activation at 20 uM after 24 hrs by immunoblotting analysis relative to untreated control; format: functional
In short: (§1)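 Cells seeded at 5 × 10^4 cells/mL and cultured 24 h, then given 20 μM compound and/or 100 ng/mL TRAIL for 24 h. Whole-cell lysate made in Tris/NaCl/EDTA/NaF/pyrophosphate/PMSF/aprotinin buffer, 30 min on ice, protein measured by BCA. 12% SDS-PAGE at 10 μg/lane, nitrocellulose blot, primary antibodies (caspase-3, -8, -9, Bax, Bcl-2, PARP) overnight at 4 °C, HRP secondary, ECL.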

[2] = Induction of apoptosis in human RC-58T/h/SA#4 cells assessed as DR4 expression at 20 uM after 6 hrs by immunoblotting analysis relative to untreated control; format: functional
[3] = Sensitization of TRAIL-induced apoptosis in human RC-58T/h/SA#4 cells assessed as accumulation at Sub-G1 phase at 20 uM after 24 hrs by annexin-V/propidium iodide staining-based flow cytometry in presence of Dr5 Fc chimera (reference value: 4.8%); format: functional
[4] = Induction of ROS generation in human RC-58T/h/SA#4 cells at 10 uM after 30 mins by flow cytometry (reference value: 1.9%); format: functional
[5] = Induction of apoptosis in human RC-58T/h/SA#4 cells assessed as p53 expression at 40 uM after 24 hrs by immunoblotting analysis relative to untreated control; format: functional
In short: (§2)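 RC-58T/h/SA#4 cells (DMEM, 10% FBS, 37 °C, 5% CO2) exposed to the compound over a concentration range or time course. Lysates run on 12% SDS-PAGE at 10 μg protein/lane, transferred to nitrocellulose and blocked with BSA. Blots probed overnight at 4 °C with anti-p53, then HRP secondary antibody, ECL detection; β-actin as loading control.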

[6] = Sensitization of TRAIL-induced apoptosis in human RC-58T/h/SA#4 cells assessed as Bax activation at 20 uM after 24 hrs by immunoblotting analysis relative to untreated control; format: functional; in short: as §1
[7] = Induction of apoptosis in human RC-58T/h/SA#4 cells assessed as CHOP expression at 20 uM after 3 hrs by immunoblotting analysis relative to untreated control; format: functional
In short: (§3)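 RC-58T/h/SA#4 cells seeded at 5 × 10^4 cells/mL and cultured 24 h, then given compound across a concentration series or at fixed dose over a time course. Lysates were quantified by BCA. 10 μg protein/lane run on 12% SDS-PAGE and transferred to nitrocellulose. Blots probed for p53, CHOP and β-actin with HRP secondary and ECL.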

Homo sapiens [8] = species: Homo sapiens; assay: Induction of apoptosis in human RC-58T/h/SA#4 cells assessed as CHOP expression at 2.5 to 40 uM by immunoblotting analysis relative to untreated control; format: functional, cell-based; settings: TDE = time-dependent effect; in short: as §3
[9] = Induction of apoptosis in human RC-58T/h/SA#4 cells assessed as procaspase-3 activation at 20 uM after 24 hrs by immunoblotting analysis relative to untreated control; format: functional; in short: as §1
[10] = Induction of apoptosis in human RC-58T/h/SA#4 cells assessed as p53 expression at 5 uM after 24 hrs by immunoblotting analysis relative to untreated control; format: functional; in short: as §2
[11] = Induction of apoptosis in human RC-58T/h/SA#4 cells assessed as DR4 expression at 20 uM after 24 hrs by immunoblotting analysis relative to untreated control; format: functional
[12] = Induction of apoptosis in human RC-58T/h/SA#4 cells assessed as DR4 expression at 20 uM after 3 hrs by immunoblotting analysis relative to untreated control; format: functional
[13] = Induction of apoptosis in human RC-58T/h/SA#4 cells assessed as cytochrome C level in cytosol at 20 uM after 24 hrs by immunoblotting analysis relative to untreated control; format: functional
In short: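 Cells grown in DMEM/10% FBS at 37 °C, 5% CO2, then treated 24 h with compound (20 μM) with or without TRAIL (100 ng/mL). Whole lysates were used for Bax and Bcl-2. Cytosolic and mitochondrial fractions were prepared with a mitochondria isolation kit for AIF and cytochrome c. Blotting used 10 μg protein/lane, 12% SDS-PAGE, nitrocellulose, overnight primary antibody at 4 °C and ECL detection.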

[14] = Sensitization of TRAIL-induced apoptosis in human RC-58T/h/SA#4 cells assessed as procaspase-9 activation at 20 uM after 24 hrs by immunoblotting analysis in presence of Dr5 Fc chimera relative to untreated control; format: functional
In short: (§4)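 Cells pretreated 2 h with 100 ng/mL DR5 Fc chimera, then given 20 μM compound and/or 100 ng/mL TRAIL for 24 h. Total lysates immunoblotted (12% SDS-PAGE, nitrocellulose) for caspase-3, -8, -9 and PARP cleavage, with HRP secondary and ECL detection.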

[15] = Induction of apoptosis in human RC-58T/h/SA#4 cells assessed as DR5 expression at 20 uM after 3 hrs by immunoblotting analysis relative to untreated control; format: functional
Homo sapiens [16] = species: Homo sapiens; assay: Sensitization of TRAIL-induced apoptosis in human RC-58T/h/SA#4 cells assessed as condensation of chromatin at 20 uM after 24 hrs by Hoechst 33258 staining-based fluorescence microscopy; format: functional, cell-based
In short: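 Cells seeded at 1 × 10^6/well and given 20 μM compound and/or 100 ng/mL TRAIL for 24 h. Cells fixed in 1% glutaraldehyde and stained with 5 μg/mL Hoechst 33258 for 10 min at room temperature. Nuclear fragmentation and chromatin condensation scored by fluorescence microscopy at ×400.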

[17] = Induction of apoptosis in human RC-58T/h/SA#4 cells assessed as DR4 expression at 5 uM after 24 hrs by immunoblotting analysis relative to untreated control; format: functional
[18] = Induction of apoptosis in human RC-58T/h/SA#4 cells assessed as CHOP expression at 20 uM after 6 hrs by immunoblotting analysis relative to untreated control; format: functional; in short: as §3
[19] = Sensitization of TRAIL-induced apoptosis in human RC-58T/h/SA#4 cells assessed as accumulation at Sub-G1 phase at 20 uM after 24 hrs by annexin-V/propidium iodide staining-based flow cytometry in presence of pan-caspase inhibitor z-VAD-fmk (reference value: 4.8%); format: functional
[20] = Sensitization of TRAIL-induced apoptosis in human RC-58T/h/SA#4 cells assessed as PARP cleavage at 20 uM after 24 hrs by immunoblotting analysis in presence of Dr5 Fc chimera relative to untreated control; format: functional; in short: as §4
Homo sapiens [21] = species: Homo sapiens; assay: Induction of apoptosis in human RC-58T/h/SA#4 cells assessed as DR5 expression at 20 uM by immunoblotting analysis relative to untreated control; format: functional, cell-based; settings: TDE = time-dependent effect
[22] = Induction of apoptosis in human RC-58T/h/SA#4 cells assessed as DR5 expression at 10 uM after 24 hrs by immunoblotting analysis relative to untreated control; format: functional
[23] = Induction of apoptosis in human RC-58T/h/SA#4 cells assessed as DR5 expression at 20 uM after 6 hrs by immunoblotting analysis relative to untreated control; format: functional
[24] = Induction of apoptosis in human RC-58T/h/SA#4 cells assessed as DR5 expression at 20 uM after 12 hrs by immunoblotting analysis relative to untreated control; format: functional

Work on CC(C)/C=C/C(=O)c1ccoc1 yielded a Ratio [1] of 0.8, a Ratio [2] of 1.1 and an Activity [3] of 14.3%. For the same molecule, the Activity [4] was 2%, the Ratio [5] was 2.4 and the Ratio [6] was 1.8. The Ratio [7] was 1, the Activity (Homo sapiens [8]) was “tde” and the Ratio [9] was 1. It also gave a Ratio [10] of 1.2, a Ratio [11] of 1 and a Ratio [12] of 1.2. It also gave a Ratio [13] of 0.9, a Ratio [14] of 1.1 and a Ratio [15] of 1.2. The Activity (Homo sapiens [16]) was “Active”, the Ratio [17] was 1.1 and the Ratio [18] was 1. The Activity [19] was 14.4%, the Ratio [20] was 1 and the Activity (Homo sapiens [21]) was “tde”. It also gave a Ratio [22] of 1.2, a Ratio [23] of 1.3 and a Ratio [24] of 1.3.
